This note sets out measurements from the RNAGym collection of RNA variant scans (doi:10.1126/science.aae0568).

Fewer inactive variants are shown than the library holds.

The chains are these.
B1: tRNA (parent)
chain: GUUCCGUUGGCGUAAUGGUAACGCGUCUCCCUCCUAAGGAGAAGACUGCGGGUUCGAGUCCCGUACGGAACG

The data set covers variants of B1. Description: yeast fitness relative to wild type (ratio to wild type); higher = fitter; tRNA-Arg(CCU), competitive growth, 37 C, YPD. The method in brief:
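Start and end populations of a pooled competition were compared by 100-nucleotide paired-end sequencing of gene amplicons. The Saccharomyces cerevisiae strains carried tRNA-Arg(CCU) gene variants at the native genomic locus, synthesised with a 3% per-site mutation rate at 69 sites, and competed in YPD at 37°C for 24 hours in six parallel replicates. Darwinian fitness relative to wild type was based on the change in genotype frequencies. Genotypes required ≥ 100 starting reads, and estimates < 0.5 were set to 0.5.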
As to GUUCCGUUGGCGUAAUGGUAACGCGUCUUCCUCCUAAGGAGAAGACUGCCGGUUCGAGACCCGUACGGAACG, the yeast fitness came to 0.605.

As to GUUCCGUUGGCGUAAUGGUAACGCGUCUUCCUCCUAAGGAGAAGACUGCCGGUUCGAGUCCCGUACGGAACG, the yeast fitness was found to be 0.664.

For the variant GUUCCGUUGGCGUAAUGGUAACGCGUCUUCCUCCUAAGGAGAAGACUGCGGGUUCGAGUCCCAUACGGUACG, the yeast fitness came out at 0.641.

Consider GUUCCGUUGGCGUAAUGGUAACGCGUCUCACUCCUUAGGAGGAGACUGCGGGUUCGAGUCCCGUACGGAACG, for which the yeast fitness was ≤ 0.5.

As for GUUCCGUUGGCGUAAUGGUAACGCGUCUUCCGCCUAAGGAGAUCACUGCGGGUUCGAGUCCCGUACGGAACG, the yeast fitness was ≤ 0.5.

Regarding GUUCCGUUGGCGUAAUGGUAACGCGUCUUCCUCCUAAGGAGAAGACAGCGGGUUCGAGUCCCGUCCGGAACG, the yeast fitness was ≤ 0.5.

In the case of GUUCCGUUGGCGUAAUGGUAACGCGUCUCACUCCUACGGAGAUGACUGCGGGUUCGAGUCCCGUACGGAACG, the yeast fitness was 0.608.

With GUUCCGUUGGCGUAAUGGUAACGCGUCUUCCUCCUAAGGAGAAGACUGCGGGUUCGAGGCCCGUAUGGAACG, the yeast fitness was 0.732.

As to GUUCCGUUGGCGUAAUGGUAACGCGUCUUCCUCCCACGGAGAAGACUGCGGGUUCGAGUCCCGUACGGAACG, the yeast fitness is ≤ 0.5.

Regarding GUUCCGUUGGCGUAAUGGUAACGCGUCUUCCUCCCAAGGAGAAGACUGCGGGUUCGAGUCCCGUUCGGAACG, the yeast fitness was ≤ 0.5.

Consider GUUCCGUUGGCGUAAUGGUAACGCGUCUUCCUCCCACGGAGAAGACUGCGGGUUCGAGUCCCGUGAGGAACG, for which the yeast fitness was ≤ 0.5.

Regarding GUUCCGUUGGCGUAAUGGUAACGCGUCUCACUCCUUAGGAGAAGACUGCGGGUUCGAGUCCCGUACGAAACG, the yeast fitness was 0.543.

For the variant GUUCCGUUGGCGUAAUGGUAACGCGUCUUCCUCCCAAGGAGAAGACUGCGGGUUCGAGUCGCGUACGGAACG, the yeast fitness stood at 0.672.

Consider GUUCCGUUGGCGUAAUGGUAACGCGUCUUCCACCUAAGGAGAAGACUGCGGGUUCGAGUCCCGUACGGAACG, for which the yeast fitness is 0.83.

As for GUUCCGUUGGCGUAAUGGUAACGCGUCUUCCUCCUAAGGAGAAGACUGCGGGUUCGAGUCCCAUACAGAACG, the yeast fitness was 0.523.

As to GUUCCGUUGGCGUAAUGGUAACGCGUCUUCCUCCUAAGGAGAAGACUCCGGAUUCGAGUCCCGUACGGUACG, the yeast fitness is ≤ 0.5.

As to GUUCCGUUGGCGUAAUGGUAACGCGUCUUCCAUCUAAGGAGAAGACUGCGGGUUCGAGUCCCGUACUGAGCG, the yeast fitness was ≤ 0.5.

On to GUUCCGUUGGCGUAAUGGUAACGCGUCUUCCUCCUAAGGAGAAGACUGCGGGUUCGAAUCCCGUACGGAACG, for which the yeast fitness came to 1.02.

Take GUUCCGUUGGCGUAAUGGUAACGCGUCUUCCUCCUAAGGAGAAGACUGCGGAUUCGAGUCCCGUACGGAACG: the yeast fitness was found to be 0.728.

For the variant GUUCCGUUGGCGUAAUGGUAACGCGUCUUCCUCCUAAGGAGAAGACUGCCGGUUCGAGUACCGUACGGAACG, the yeast fitness is ≤ 0.5.

For GUUCCGUUGGCGUAAUGGUAACGCGUCUUCCUCCUAAGGAGAAGACUGCGGGUCCGAGUCCCGUACGGAACG, the yeast fitness came out at 0.83.

GUUCCGUUGGCGUAAUGGUAACGCGUCUUCCUCCUAAGGAGAAGACUGCGGGUUCAAGUCCCGUACGGAACG: the yeast fitness was 0.765.

Regarding GUUCCGUUGGCGUAAUGGUAACGCGUCUUCCUCCUAAGGAGAAGACUGCGGGUUCCAGUCCCGUACGGAACG, the yeast fitness was 0.595.

Take GUUCCGUUGGCGUAAUGGUAACGCGUCUUCCUCCUAAGGAGAAGACUGCGGGUUCGAGACCCGUACGGAACG: the yeast fitness came to 0.701.

GUUCCGUUGGCGUAAUGGUAACGCGUCUUCCUCCUAAGGAGAAGACUGCGGGUUCGAGCCCCGUACGGAACG: the yeast fitness was 0.868.

Regarding GUUCCGUUGGCGUAAUGGUAACGCGUCUUCCUCCUAAGGAGAAGACUGCGGGCUCGAGUCCCGUACGGAACG, the yeast fitness turned out to be 0.843.

On to GUUCCGUUGGCGUAAUGGUAACGCGUCUUCCUCCUAAGGAGAAGACUGCGCGUUUGAGUCCCGUACGGAACG, for which the yeast fitness is ≤ 0.5.

Take GUUCCGUUGGCGUAAUGGUAACGCGUCUUCCUCCUAAGGAGAAGACUGCGGGUUCGAGUCCCAUACGGAACG: the yeast fitness came out at 0.803.

In the case of GUUCCGUUGGCGUAAUGGUAACGCGUCUUCCCCCUAAGGAGAAGAAUGCGGGUUCGAGUCCCGUACGGAACG, the yeast fitness came to 0.521.

As for GUUCCGUUGGCGUAAUGGUAACGCGUCUUCCUCCUAAGGAGAAGACUGCGGGUUCAAGUCCCGUAUGGAACG, the yeast fitness is 0.619.

Regarding GUUCCGUUGGCGUAAUGGUAACGCGUCUCACUCCUGAGGAGAAGACUGCGGGUUCGAGUCCCGUACGGAACG, the yeast fitness turned out to be 0.819.

On to GUUCCGUUGGCGUAAUGGUAACGCGUCUUCCUCCUAAGGAGAAGACUGCGAGUUCAAGUCCCCUACGGAACG, for which the yeast fitness turned out to be 0.528.

Take GUUCCGUUGGCGUAAUGGUAACGCGUCUCACUCCUCAGGAGAAGACUGCGGAUUCGAGUCCCGUACGGAACG: the yeast fitness is ≤ 0.5.

Turning to GUUCCGUUGGCGUAAUGGUAACGCGUCUUCCUCCUAAGGAGAAGACUGCCGGCUCGUGUCGCGUACGGAACG, the yeast fitness is ≤ 0.5.

For GUUCCGUUGGCGUAAUGGUAACGCGUCUUCCUCCGAAGGAGAAGACUGCGGGUUCGAGUCCUGUACGGAACG, the yeast fitness is ≤ 0.5.

Consider GUUCCGUUGGCGUAAUGGUAACGCGUCUCACUCCUACGGAGAAGACUGCGGGUUCGAGUACCGUACCGAACG, for which the yeast fitness is ≤ 0.5.

For the variant GUUCCGUUGGCGUAAUGGUAACGCGUCUUCCUCCUAAGGAGAAGACUGCGGGUUCGAGUCCCGUACAGAUCG, the yeast fitness turned out to be 0.52.

As for GUUCCGUUGGCGUAAUGGUAACGCGUCUCACUCCUUACGAGAAGACUGCGGGUUCGAGUCCCGUAAGGAACG, the yeast fitness was 0.577.
